Assay results: PMC11584596 (IDCases, 2024)
Converted amounts (≈) assume the structure as drawn. Where two headings read alike, the source gives them in different places.

Tests used:
[1] = system: methicillin-resistant Staphylococcus epidermidis (MRSE); assay: Antimicrobial susceptibility; type: cell-based; details: for MIC: Staphylococcus epidermidis, MRSE; for MIC^1: MRSE isolate from sample 1 of periprosthetic fluid at diagnosis; for MIC^2: MRSE isolate from sample 2 of periprosthetic fluid at diagnosis
How it was run: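 Two MRSE isolates, each recovered from a separate sample of periprosthetic fluid taken by sterile drainage at diagnosis. A susceptibility profile was recorded for each isolate.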

Gram-positive infections = details: 30 of 32 patients who received at least two doses of oritavancin; cited from earlier work
[2] = system: shoulder PJI caused by methicillin-resistant Staphylococcus epidermidis (MRSE); assay: Clinical course of shoulder prosthetic joint infection under oritavancin; type: in vivo, human (patient); details: ten sequential doses of 1200 mg over 28 weeks; single patient

Compound	MIC ([1]; read-out: MIC^1)	MIC ([1]; read-out: MIC^2)	MIC^1 [1]	other results
CC1(C)S[C@@H]2[C@H](NC(=O)[C@H](N)c3ccccc3)C(=O)N2[C@H]1C(=O)O [Ampicillin]	> 2 mg/L	–	–	–
O=C(O)c1cn(C2CC2)c2cc(N3CCNCC3)c(F)cc2c1=O [Ciprofloxacin]	> 4 mg/L	> 4 mg/L	–	–
CCC[C@@H]1C[C@@H](C(=O)N[C@@H]([C@H]2O[C@H](SC)[C@H](O)[C@@H](O)[C@H]2O)[C@H](C)Cl)N(C)C1 [Clindamicin]	≤ 0.25 mg/L	0.25 mg/L (≈ 0.588 µM)	–	–
CC[C@H]1OC(=O)[C@H](C)[C@@H](O[C@H]2C[C@@](C)(OC)[C@@H](O)[C@H](C)O2)[C@H](C)[C@@H](O[C@@H]2O[C@H](C)C[C@H](N(C)C)[C@H]2O)[C@](C)(O)C[C@@H](C)C(=O)[C@H](C)[C@@H](O)[C@]1(C)O [Eritromicin]	–	–	≤ 0.25 mg/L	MIC^2 [1]: 1 mg/L (≈ 1.36 µM)
C[C@@H]1O[C@@H]1P(=O)(O)O [Fosfomicin c/G6P, Fosfomicin]	–	–	≤ 16 mg/L	–
CC(=O)O[C@H]1C[C@@]2(C)[C@@H](C[C@@H](O)[C@H]3[C@@]4(C)CC[C@@H](O)[C@@H](C)[C@@H]4CC[C@@]32C)/C1=C(\CCC=C(C)C)C(=O)O [Fusidic Acid]	> 8 mg/L	16 mg/L (≈ 31 µM)	–	–
CNC(C)C1CCC(N)C(OC2C(N)CC(N)C(OC3OCC(C)(O)C(NC)C3O)C2O)O1 (centres unmarked) [Gentamicin]	≤ 1 mg/L	≤ 0.5 mg/L	–	–
CC(=O)NC[C@H]1CN(c2ccc(N3CCOCC3)c(F)c2)C(=O)O1 [Linezolid]	1 mg/L (≈ 2.96 µM)	2 mg/L (≈ 5.93 µM)	–	–
COc1c(N2C[C@@H]3CCCN[C@@H]3C2)c(F)cc2c(=O)c(C(=O)O)cn(C3CC3)c12 [Moxifloxacin]	> 1 mg/L	–	–	–
CN[C@H](CC(C)C)C(=O)N[C@H]1C(=O)N[C@@H](CC(N)=O)C(=O)N[C@H]2C(=O)N[C@H]3C(=O)N[C@H](C(=O)N[C@H](C(=O)O)c4cc(O)cc(O)c4-c4cc3ccc4O)[C@H](O[C@H]3C[C@](C)(N)[C@@H](O)[C@H](C)O3)c3ccc(c(Cl)c3)Oc3cc2cc(c3O[C@@H]2O[C@H](CO)[C@@H](O)[C@H](O)[C@H]2O[C@H]2C[C@](C)(NCc3ccc(-c4ccc(Cl)cc4)cc3)[C@@H](O)[C@H](C)O2)Oc2ccc(cc2Cl)[C@H]1O [Oritavancin]	–	–	–	clinical success (Gram-positive infections): 93.8%; side effects [2]: no side effects reported
Cc1onc(-c2ccccc2)c1C(=O)N[C@@H]1C(=O)N2[C@@H]1SC(C)(C)[C@@H]2C(=O)O [Oxacillin]	> 2 mg/L	> 2 mg/L	–	–
CO[C@H]1/C=C/O[C@@]2(C)Oc3c(C)c(O)c4c(O)c(c(/C=N/N5CCN(C)CC5)c(O)c4c3C2=O)NC(=O)/C(C)=C\C=C\[C@H](C)[C@H](O)[C@@H](C)[C@@H](O)[C@@H](C)[C@H](OC(C)=O)[C@@H]1C [Rifampin]	> 1 mg/L	> 2 mg/L	–	–
CN(C)[C@@H]1C(O)=C(C(N)=O)C(=O)[C@@]2(O)C(O)=C3C(=O)c4c(O)cccc4[C@@](C)(O)[C@H]3C[C@@H]12 [Tetraciclin]	–	–	1 mg/L (≈ 2.25 µM)	MIC^2 [1]: 2 mg/L (≈ 4.5 µM)
CN(C)c1cc(NC(=O)CNC(C)(C)C)c(O)c2c1C[C@H]1C[C@H]3[C@H](N(C)C)C(O)=C(C(N)=O)C(=O)[C@@]3(O)C(O)=C1C2=O [Tigeciclin]	–	–	≤ 0.25 mg/L	MIC^2 [1]: 0.25 mg/L (≈ 0.427 µM)
Daptomicin	–	–	–	MIC^2 [1]: 0.25 mg/L
Teicoplanin	–	–	< 2 mg/L	–
Vancomicin	–	–	2 mg/L	MIC^2 [1]: ≤ 0.5 mg/L
